From ChEMBL document CHEMBL4732044, “Discovery of a promising agent IQZ23 for the treatment of obesity and related metabolic disorders” (Eur J Med Chem, 2020)
Activity calls are given as the source filed them. The rule behind the calls is not given here.

How the values were obtained:
3T3-L1 [1] = assay: Lipid lowering activity in mouse 3T3-L1 cells assessed as adipogenic cocktail-induced triglyceride levels at 1 uM by GPO-POD assay; assay type: functional, cell-based; settings: time day <=6
Method in brief: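 Confluent 3T3-L1 cells were treated from day 0 in cocktail (IBMX, dexamethasone, insulin) for 3 days, then re-dosed in insulin medium for 3 more days. For dose–response, concentrations were 0–10 µM (0.01, 0.1, 0.3, 1, 3, 10). On day 6, cells were lysed in 0.2% Triton X-100 and TG was measured by GPO-POD and normalized to BCA protein as % of control. EC50 was fitted from the dose–response. N = 4.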

3T3-L1 [2] = assay: Lipid lowering activity in mouse 3T3-L1 cells assessed as adipogenic cocktail-induced triglyceride levels at 1 uM after 6 to 9 days by GPO-POD assay relative to control; assay type: functional; settings: time 6-9 day
Method in brief: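 3T3-L1 cells were differentiated (cocktail on days 0–3, insulin thereafter) with 1 µM compound present during defined windows (days 0–3, 3–6, 6–9, or 0–3/0–6/0–9). TG was measured at day 9 by GPO-POD after Triton X-100 lysis and sonication. TG was normalized to BCA protein and expressed as % of differentiated control.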

3T3-L1 [3] = assay: Inhibition of mouse 3T3-L1 cells adipocyte differentiation assessed as reduction in adipogenic cocktail-induced C/EBPalpha protein expression at 0.3 to 1 uM after 24 hrs by Western blot analysis; assay type: functional, cell-based; settings: dose 0.3-1 µM
Method in brief: (§1)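 3T3-L1 preadipocytes were exposed to adipogenic cocktail with compound (0.3 or 1 µM) and harvested on day 1. Lysates were resolved by SDS-PAGE, immunoblotted (primary antibody overnight at 4 °C, HRP secondary) and quantified by densitometry normalized to actin.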

3T3-L1 [4] = assay: Inhibition of mouse 3T3-L1 cells adipocyte differentiation assessed as reduction in adipogenic cocktail-induced PPARgamma protein expression at 0.3 to 1 uM after 24 hrs by Western blot analysis; assay type: functional, cell-based; settings: dose 0.3-1 µM; method in brief: as §1
3T3-L1 [5] = assay: Activation of AMPK pathway in adipogenic cocktail-induced mouse 3T3-L1 cells assessed as increase in AMP to ATP ratio at 0.3 to 1 uM after 24 hrs; assay type: cell-based; settings: filed as activator, dose 0.3-1 µM
3T3-L1 [6] = assay: Activation of AMPK pathway in adipogenic cocktail-induced mouse 3T3-L1 cells with SiRNA-induced AMPKalpha knock down assessed as decrease in C/EBPalpha protein expression at 1 uM after 24 hrs by Western blot analysis; assay type: cell-based
Method in brief: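 3T3-L1 cells at 80% density transfected with 50 nM AMPKα siRNA or negative control for 24 h. Once confluent, differentiated with adipogenic cocktail with or without compound. Protein by Western blot normalized to actin. TG measured by GPO-POD kit, normalized to BCA protein, expressed as % of control.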

3T3-L1 [7] = assay: Activation of AMPK pathway in mouse 3T3-L1 cells assessed as increase in PCG1alpha mRNA expression at 0.3 to 1 uM after 24 hrs by RT-qPCR analysis; assay type: cell-based; settings: filed as activator, dose 0.3-1 µM
3T3-L1 [8] = assay: Activation of AMPK pathway in mouse 3T3-L1 cells assessed as increase in CPT1beta mRNA expression at 0.3 to 1 uM after 24 hrs by RT-qPCR analysis; assay type: cell-based; settings: filed as activator, dose 0.3-1 µM
Mus musculus [9] = assay: Antiobesity activity in high fat diet-induced obese C57BL/6J mouse model assessed as decrease in body weight at 20 mg/kg, ip administered for every other days for 6 weeks; assay type: functional, organism-based
Method in brief: (§2)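 Male C57BL/6J mice (7–8 weeks) fed HFC diet (60% fat, 1% cholesterol) for up to 14 weeks. From week 9, given 20 mg/kg i.p. every other day for 6 weeks in saline with 10% ethanol and 10% castor oil, or vehicle. Body weight and food intake recorded daily. At end, mice fasted 6 h, anesthetized, and blood collected into EDTA. Plasma chemistry run on an auto-analyzer; insulin by ultra-sensitive ELISA.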

Mus musculus [10] = assay: Antiobesity activity in high fat diet-induced obese C57BL/6J mouse model assessed as decrease in fat mass at 20 mg/kg, ip administered for every other days for 6 weeks; assay type: functional, organism-based
Mus musculus [11] = assay: Antiobesity activity in high fat diet-induced obese C57BL/6J mouse model assessed as decrease in lean mass at 20 mg/kg, ip administered for every other days for 6 weeks; assay type: functional, organism-based
Mus musculus [12] = assay: Antiobesity activity in high fat diet-induced obese C57BL/6J mouse model assessed as decrease in size of adipocytes at 20 mg/kg, ip administered for every other days for 6 weeks by H and E staining based assay; assay type: functional, organism-based
Mus musculus [13] = assay: Anti-hyperglycemic activity in high fat diet-induced obese C57BL/6J mouse model assessed as decrease in blood glucose level at 20 mg/kg, ip after 6 hrs; assay type: functional, organism-based
Method in brief: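 C57BL/6J mice fed HFC diet (60% fat, 1% cholesterol). Single i.p. injection of saline or compound at 20 mg/kg. Blood glucose measured with a glucose monitor at 0, 0.5, 1, 2, 4, 8, 12 and 24 h.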

Mus musculus [14] = assay: Antiobesity activity in high fat diet-induced obese C57BL/6J mouse model assessed as decrease in TG level at 20 mg/kg, ip administered for every other days for 6 weeks by Oil-red O staining based assay; assay type: functional, organism-based
Method in brief: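 Male C57BL/6J mice on HFC diet, dosed 20 mg/kg i.p. every other day for 6 weeks. Tissues fixed in 4% formaldehyde, paraffin-embedded, cut into 4 µm sections and stained with H&E or Oil-red O. Six random fields per sample scored blind.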

Mus musculus [15] = assay: Antiobesity activity in high fat diet-induced obese C57BL/6J mouse model assessed as ALT level at 20 mg/kg, ip administered for every other days for 6 weeks by auto-analyzer method (reference value: 231.9 +/- 18.5 U/L); assay type: functional; method in brief: as §2
Mus musculus [16] = assay: Antiobesity activity in high fat diet-induced obese C57BL/6J mouse model assessed as albumin level at 20 mg/kg, ip administered for every other days for 6 weeks by auto-analyzer method (reference value: 38.7 […]); assay type: functional; method in brief: as §2
Mus musculus [17] = assay: Antiobesity activity in high fat diet-induced obese C57BL/6J mouse model assessed as creatinine level at 20 mg/kg, ip administered for every other days for 6 weeks by auto-analyzer method (reference value: 14.9 +/- […]); assay type: functional; method in brief: as §2
Mus musculus [18] = assay: Antiobesity activity in high fat diet-induced obese C57BL/6J mouse model assessed as glucose level at 20 mg/kg, ip administered for every other days for 6 weeks by auto-analyzer method (reference value: 11.8 +/- 1.3 mM); assay type: functional; method in brief: as §2
Mus musculus [19] = assay: Antiobesity activity in high fat diet-induced obese C57BL/6J mouse model assessed as cholesterol level at 20 mg/kg, ip administered for every other days for 6 weeks by auto-analyzer method (reference value: 6.2 +/- 0.3 mM); assay type: functional; method in brief: as §2
3T3-L1 [20] = assay: Activation of AMPK pathway in adipogenic cocktail-induced mouse 3T3-L1 cells assessed as decrease in ATP level at 1 uM after 24 hrs; assay type: cell-based; settings: filed as activator
Method in brief: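 Confluent 3T3-L1 pre-adipocytes exposed to adipogenic cocktail (0.5 mM IBMX, 100 ng/mL dexamethasone, 2 µg/mL insulin) with compound at 0.3 or 1 µM for 24 h. ATP quantified with a commercial luminescent kit and normalized to protein.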

3T3-L1 [21] = assay: Activation of AMPK pathway in mouse 3T3-L1 cells assessed as increase in […] mRNA expression at 1 uM after 24 hrs by RT-qPCR analysis; assay type: cell-based; settings: filed as activator
3T3-L1 [22] = assay: Activation of AMPK pathway in mouse 3T3-L1 cells assessed as increase in ACSL mRNA expression at 1 uM after 24 hrs by RT-qPCR analysis; assay type: cell-based; settings: filed as activator

## COc1ccc2[nH]c(-c3nc(NCCCCN4CCCC4)c4ccccc4n3)c(C=O)c2c1
3T3-L1 [1]
  Activity: Dose-dependent effect
3T3-L1 [2]
  Activity: 35.3%
3T3-L1 [3]
  inhibition: Active
3T3-L1 [4]
  inhibition: Active
3T3-L1 [5]
  Activity: Active
3T3-L1 [6]
  Activity: inactive
3T3-L1 [7]
  Activity: Active
3T3-L1 [8]
  Activity: Active
Mus musculus [9]
  Activity: Active
Mus musculus [10]
  Activity: Active
Mus musculus [11]
  Activity: Active
Mus musculus [12]
  Activity: Active
Mus musculus [13]
  Activity: Active
Mus musculus [14]
  Activity: Active
Mus musculus [15]
  Activity: 52 U/L
Mus musculus [16]
  Activity: 30.4 g/L
Mus musculus [17]
  Activity: 14.5 µM
Mus musculus [18]
  Activity: 9.3 mM
Mus musculus [19]
  Activity: 4.7 mM

## CN(C)CCCNc1nc(-c2[nH]c3ccccc3c2C=O)nc2ccccc12
3T3-L1 [20]
  Activity: Active
3T3-L1 [21]
  Activity: Active
3T3-L1 [22]
  Activity: Active
